Test results from ChEMBL document CHEMBL4024800, “α-Amino-β-carboxymuconate-ε-semialdehyde Decarboxylase (ACMSD) Inhibitors as Novel Modulators of De Novo Nicotinamide Adenine Dinucleotide (NAD+) Biosynthesis” (J Med Chem, 2018).
Converted amounts (≈) assume the structure as drawn. The source made the active and inactive calls. The rule behind the calls is not given here.

Experiments:
Homo sapiens [1] = organism: Homo sapiens; experiment: Activity at TR (unknown origin)
Method in brief: (§1)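 Eight-point serial dilutions tested in an in-house AlphaScreen-based nuclear receptor panel; activity derived from nonlinear regression curves.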

Cytochrome P450 2C19 = Cytochrome P450 2C19 (Homo sapiens, UniProt P33261); experiment: Inhibition of recombinant human CYP2C19 expressed in baculosomes expression system using fluorogenic-BOMCC as substrate by fluorescent homogeneous assay; type: ADME
Method in brief: (§2)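 Recombinant CYP baculosomes with fluorogenic substrates, at concentrations below their Km; homogeneous fluorescence read-out, run in triplicate. IC50 classes: <1 μM potent, 1–10 μM moderate, >10 μM weak or none.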

[2] = AUClast in mouse blood at 5 mg/kg, po measured up to 8 hrs post dose; type: ADME, organism-based; parameters: time < 8 hr, dose 5 mg/kg, route oral
Method in brief: (§3)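 Mice dosed orally at 5 mg/kg in 0.5% (w/v) HPMC in water with 5% (v/v) DMSO; blood, liver and kidney concentrations followed to 8 h. AUC0–8h given in h·ng/mL; parameters reported as means.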

[3] = Ratio of AUClast in mouse liver to blood at 5 mg/kg, po measured up to 8 hrs post dose
[4] = Solubility of compound in PBS buffer at pH 7.4 after 24 hrs by UV/vis-spectroscopic analysis; type: physicochemical
Method in brief: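 Compound in PBS pH 7.4 with 1% DMSO mixed, incubated 24 h and vacuum-filtered; filtrate read by UV/vis and relative solubility calculated from summed readings against a standard. Reported in mg/mL.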

[5] = Cytotoxicity against mouse AML-12 cells assessed as reduction in cell viability after 4 hrs by celltiter-glo assay; type: cell-based; conditions: aml-12, 4 h
Method in brief: (§4)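 HepG2 or AML12 cells, 5 × 10^3 per well, exposed to compound for 4 h at 37 °C. Viability read as ATP by CellTiter-Glo luminescence; tamoxifen control.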

HepG2 = experiment: Cytotoxicity against human HepG2 cells assessed as reduction in cell viability after 4 hrs by celltiter-glo assay; type: cell-based; conditions: hepg2, 4 h; method in brief: as §4
[6] = Drug uptake in mouse central nervous system at 5 mg/kg, po; type: ADME, organism-based; conditions: in vivo
[7] = AUClast in mouse liver at 5 mg/kg, po measured up to 8 hrs post dose; type: ADME, organism-based; parameters: dose 5 mg/kg, time < 8 hr, route oral; method in brief: as §3
[8] = Cmax in CD1 mouse at 5 mg/kg, po measured up to 8 hrs after dose; type: ADME, organism-based; parameters: dose 5 mg/kg, route oral; conditions: in vivo; method in brief: as §3
[9] = Half life in CD1 mouse at 0.5 mg/kg, iv measured up to 24 hrs post dose; type: ADME, organism-based; conditions: in vivo
Method in brief: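 Mice given 0.5 mg/kg IV in saline containing 5% (v/v) DMSO and 20% (v/v) PEG400; blood pharmacokinetic parameters reported as means.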

Homo sapiens [10] = organism: Homo sapiens; experiment: Activity at PPAR (unknown origin); method in brief: as §1
[11] = Oral bioavailability in CD1 mouse at 5 mg/kg measured up to 8 hrs after dose; type: ADME, organism-based; conditions: in vivo; method in brief: as §3
[12] = Drug uptake in mouse central nervous system at 5 mg/kg, po in presence of P-gp inhibitor Elacridar; type: ADME, organism-based; conditions: in vivo
Cytochrome P450 2D6 = Cytochrome P450 2D6 (Homo sapiens, UniProt P10635); experiment: Inhibition of recombinant human CYP2D6 expressed in baculosomes expression system using fluorogenic-BOMCC as substrate by fluorescent homogeneous assay; type: ADME; method in brief: as §2
[13] = Ratio of AUClast in mouse kidney to blood at 5 mg/kg, po measured up to 8 hrs post dose
[14] = target: T1, Glucocorticoid receptor (Homo sapiens) (UniProt P04150); experiment: Activity at GR (unknown origin); method in brief: as §1
T1 sequence (whole entry): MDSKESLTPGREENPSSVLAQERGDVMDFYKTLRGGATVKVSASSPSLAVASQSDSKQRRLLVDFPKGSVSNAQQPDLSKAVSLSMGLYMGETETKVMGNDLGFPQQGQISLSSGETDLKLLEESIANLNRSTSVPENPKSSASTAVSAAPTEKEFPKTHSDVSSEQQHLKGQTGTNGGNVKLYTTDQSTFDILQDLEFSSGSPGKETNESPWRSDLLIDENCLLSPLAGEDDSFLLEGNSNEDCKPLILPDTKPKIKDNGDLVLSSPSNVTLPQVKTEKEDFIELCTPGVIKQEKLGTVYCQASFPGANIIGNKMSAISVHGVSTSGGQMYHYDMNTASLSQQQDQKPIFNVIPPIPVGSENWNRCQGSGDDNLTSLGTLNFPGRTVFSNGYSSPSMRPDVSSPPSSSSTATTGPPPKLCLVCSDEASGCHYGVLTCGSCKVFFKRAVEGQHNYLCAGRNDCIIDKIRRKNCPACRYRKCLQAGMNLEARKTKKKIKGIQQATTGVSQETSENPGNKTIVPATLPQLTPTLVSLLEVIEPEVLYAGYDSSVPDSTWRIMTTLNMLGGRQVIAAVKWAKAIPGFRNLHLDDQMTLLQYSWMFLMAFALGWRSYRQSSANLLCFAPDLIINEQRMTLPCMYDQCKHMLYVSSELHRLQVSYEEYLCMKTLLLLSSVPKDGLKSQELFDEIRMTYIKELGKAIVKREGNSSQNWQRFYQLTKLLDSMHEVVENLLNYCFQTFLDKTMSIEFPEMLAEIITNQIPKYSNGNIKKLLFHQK

[15] = target: T2, Bile acid receptor (Homo sapiens) (UniProt Q96RI1); experiment: Activity at FXR (unknown origin); method in brief: as §1
T2 sequence (whole entry): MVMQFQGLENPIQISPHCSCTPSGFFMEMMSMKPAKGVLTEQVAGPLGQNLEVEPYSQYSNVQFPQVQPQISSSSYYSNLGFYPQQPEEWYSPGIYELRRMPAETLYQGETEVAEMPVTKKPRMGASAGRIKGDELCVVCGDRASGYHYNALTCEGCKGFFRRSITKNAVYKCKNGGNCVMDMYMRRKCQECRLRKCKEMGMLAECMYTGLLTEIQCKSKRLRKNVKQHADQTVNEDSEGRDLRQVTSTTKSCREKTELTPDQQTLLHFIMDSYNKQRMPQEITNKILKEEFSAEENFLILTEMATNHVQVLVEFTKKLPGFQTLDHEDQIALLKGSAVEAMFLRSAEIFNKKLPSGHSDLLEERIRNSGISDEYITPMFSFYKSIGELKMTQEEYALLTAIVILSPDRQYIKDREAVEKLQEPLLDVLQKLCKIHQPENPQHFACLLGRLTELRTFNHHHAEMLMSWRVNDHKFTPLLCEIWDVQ

[16] = target: 2-amino-3-carboxymuconate-6-semialdehyde decarboxylase (Homo sapiens, UniProt Q8TDX5); experiment: Inhibition of ACMSD in human primary hepatocytes assessed as increase in intracellular NAD+ levels at 5 uM after 48 hrs by NAD/NADH-Glo assay; type: cell-based
Sequence of 2-amino-3-carboxymuconate-6-semialdehyde decarboxylase (Q8TDX5 whole entry, looked up): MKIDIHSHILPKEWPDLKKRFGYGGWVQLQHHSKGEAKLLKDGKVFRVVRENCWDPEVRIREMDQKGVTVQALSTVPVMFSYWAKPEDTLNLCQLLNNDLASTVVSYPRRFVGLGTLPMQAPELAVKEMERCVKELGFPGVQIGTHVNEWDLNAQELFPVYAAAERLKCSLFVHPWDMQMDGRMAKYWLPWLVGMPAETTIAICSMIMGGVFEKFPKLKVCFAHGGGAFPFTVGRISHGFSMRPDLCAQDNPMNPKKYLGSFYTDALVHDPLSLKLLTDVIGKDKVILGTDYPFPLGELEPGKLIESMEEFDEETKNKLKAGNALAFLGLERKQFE

Sequence of Cytochrome P450 2D6 (P10635 whole entry): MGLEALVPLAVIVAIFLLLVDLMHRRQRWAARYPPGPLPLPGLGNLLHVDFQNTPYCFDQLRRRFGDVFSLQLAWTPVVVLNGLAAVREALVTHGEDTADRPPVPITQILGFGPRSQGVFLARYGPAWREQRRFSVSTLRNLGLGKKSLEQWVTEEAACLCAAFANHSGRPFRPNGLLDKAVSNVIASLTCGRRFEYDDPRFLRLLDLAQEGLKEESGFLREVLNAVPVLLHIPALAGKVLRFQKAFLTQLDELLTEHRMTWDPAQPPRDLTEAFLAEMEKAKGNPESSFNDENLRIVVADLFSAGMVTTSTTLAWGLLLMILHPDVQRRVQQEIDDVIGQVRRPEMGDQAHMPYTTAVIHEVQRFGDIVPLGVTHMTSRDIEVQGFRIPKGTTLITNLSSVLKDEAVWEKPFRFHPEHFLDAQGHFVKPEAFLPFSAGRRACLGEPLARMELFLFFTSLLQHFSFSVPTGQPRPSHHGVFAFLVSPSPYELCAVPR
Sequence of Cytochrome P450 2C19 (P33261 whole entry): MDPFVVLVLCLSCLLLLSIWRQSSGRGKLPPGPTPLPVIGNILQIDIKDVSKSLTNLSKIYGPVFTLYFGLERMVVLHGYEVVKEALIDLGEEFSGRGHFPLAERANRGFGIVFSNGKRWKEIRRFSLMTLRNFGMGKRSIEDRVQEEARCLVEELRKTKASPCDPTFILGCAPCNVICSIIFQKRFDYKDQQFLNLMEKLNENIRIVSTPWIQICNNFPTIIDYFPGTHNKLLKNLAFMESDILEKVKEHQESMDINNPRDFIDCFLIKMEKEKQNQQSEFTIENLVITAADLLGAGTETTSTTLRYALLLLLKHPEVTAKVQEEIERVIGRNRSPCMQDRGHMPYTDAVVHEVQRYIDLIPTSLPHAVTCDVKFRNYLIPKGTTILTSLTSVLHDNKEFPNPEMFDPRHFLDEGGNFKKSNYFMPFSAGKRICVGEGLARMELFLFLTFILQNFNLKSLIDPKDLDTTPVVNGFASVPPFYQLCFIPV

Activity (Homo sapiens [1]): inactive | IC50 (Cytochrome P450 2C19): > 10 µM | AUC(0-t) at 8 h [2]: 12700 ng·h/mL | Kp at 8 h [3]: 1.5 | solubility at 24 h [4]: 800 µg/mL (≈ 2090 µM) | Drug uptake [6]: Not Active | AUC(0-t) at 8 h [7]: 19200 ng·h/mL | Cmax [8]: 2570 ng/mL | half-life [9]: 5.33 h | Activity (Homo sapiens [10]): inactive | bioavailability [11]: 12% | Drug uptake [12]: Not Active | IC50 (Cytochrome P450 2D6): > 10 µM | Kp at 8 h [13]: 2.9 | Activity [14]: inactive | Activity [15]: inactive | inhibition [16]: Active
Compound: N#Cc1c(-c2cccs2)nc(SCc2cccc(CC(=O)O)c2)[nH]c1=O
Activity [5]: Non-Toxic | Activity (HepG2): Non-Toxic
